Article PMC4257570 (Basic & Clinical Pharmacology & Toxicology, 2014)
Where “and” joins values, the source holds several entries; their conditions need not be identical. Identical values can stand only once.

Tests used:
[1] = Population pharmacokinetic analysis; format: in vivo, human
Outline: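 Oral doses were 2.5–75 mg single and 2.5–60 mg/day multiple; only vortioxetine-alone data from interaction studies were used. Models were two-compartment with lag time and first-order absorption and elimination (one- and three-compartment also tested). Covariates, including CYP genotype-inferred metaboliser status, were added forward then deleted backward. Bootstrap gave 95% CIs.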

[2] = cited from earlier work
[3] = cited from earlier work; remark: listed apart in the source
[4] = no reference given; cited from earlier work
[5] = ref unpublished data; cited from earlier work
[6] = non-compartmental analysis, healthy young subjects

Br.Cc1ccc(Sc2ccccc2N2CCNCC2)c(C)c1 [vortioxetine, 1-[2-(2,4-dimethyl-phenylsulfanyl)-phenyl]-piperazine hydrobromide]
CL/F of CYP2C19 EMs relative to PMs ([1]; CYP2C19 EM vs PM): 1.4 times | Oral clearance (CL/F), estimate ([1]; CYP2D6-inferred extensive metabolisers (EM), final model): 34.1 L/h | Oral clearance (CL/F), estimate ([1]; CYP2D6-inferred intermediate metabolisers (IM), final model): 26.6 L/h | Oral clearance (CL/F), estimate ([1]; CYP2D6-inferred poor metabolisers (PM), final model): 18.1 L/h | Oral clearance (CL/F), estimate ([1]; CYP2D6-inferred ultra metabolisers (UM), final model): 52.9 L/h | CL/F of CYP2D6 extensive metabolisers relative to poor metabolisers ([1]; CYP2D6 EM vs PM): 1.9 times | Oral clearance (CL/F), population mean ([1]; all healthy subjects, oral dosing, from the base model): 32.7 L/h and 33 L/h | Absorption rate constant (ka), estimate ([1]; final model): 0.142 h⁻¹ | Interindividual variability (IIV) of CL/F ([1]; final model): 42% | Interindividual variability (IIV) of V2/F ([1]; final model): 31% | Interindividual variability (IIV) of ka ([1]; final model): 51% | Lag-time (ALAG), estimate ([1]; final model): 0.781 h | Volume of distribution, peripheral comp (V3/F), estimate ([1]; final model): 661 L | Age on CL/F ([1]; final model, covariate effect): 0.277 L/hr/yr | Height on V2/F ([1]; final model, covariate effect): 17.4 L/cm | half-life ([1]; human, plasma, im, Estimated mean t1/2, CYP2D6-inferred metabolic status IM): 73 h | Vd/F ([1]; human, plasma, oral): 1970 L | half-life ([1]; human, plasma, oral, Estimated mean t1/2, CYP2D6-inferred metabolic status EM): 60 h | half-life ([1]; human, plasma, oral, Estimated mean t1/2, CYP2D6-inferred metabolic status PM): 104 h | half-life ([1]; human, plasma, oral, Estimated mean t1/2, CYP2D6-inferred metabolic status UM): 42 h | V2/F, population mean ([1]; men, sex as only covariate): 1940 L | Sum of the central and peripheral volumes of distribution (V2/F + V3/F) ([1]; population mean, oral administration): 2600 L | Higher exposure in a subject compared with the population mean ([1]; subject vs population mean of 44 years): ≤ 40% | CL/F, population mean ([1]; women, sex as only covariate): 30 L/h | V2/F, population mean ([1]; women, sex as only covariate): 1810 L | Absolute bioavailability for oral administration [2]: 75% | Clearance (oral clearance) [2, 6]: 47 L/h | Elimination half-life [2, 6]: 57 h | Change of CL/F of vortioxetine when co-administered with bupropion ([3]; bupropion (CYP2D6 inhibitor)): reduced approximately by half | Increase of vortioxetine exposure with co-administration of bupropion ([3]; bupropion (CYP2D6 inhibitor)): approximately 2 fold | Decrease of AUC of vortioxetine with co-administration of rifampicin ([3]; rifampicin (broad CYP inducer)): 72% | Effect of co-administration of omeprazole on vortioxetine steady-state exposure ([3]; single dose of omeprazole (CYP2C19 inhibitor)): no effects | Renal clearance [4]: negligible

Cc1cc(C(=O)O)ccc1Sc1ccccc1N1CCNCC1 [Lu AA34443, 3-methyl-4-(2-piperazine-1-yl-phenylsulfanyl)-benzoic acid]
Crossing of the blood–brain barrier [5]: incapable of crossing the blood–brain barrier
